Experimental data reported in ChEMBL document CHEMBL1126653, “Structure-function studies of amphiphilic antibacterial peptides” (1993).
Converted amounts (≈) assume the structure as drawn. Peptide text beside a SMILES is read from it.

Key:
Staphylococcus aureus [1] = assay: Compound tested for in vitro susceptibility against ATCC strain 29213 of Staphylococcus aureus; assay type: functional
In short: (§1)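 Microbroth dilution in Tryptic Soy Broth; inoculum 5×10^5 CFU/mL; plates incubated at 37 °C for 18-20 h; value reported as minimal inhibitory concentration (µg/mL).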

Staphylococcus aureus [2] = assay: Compound tested for the activity against Staphylococcus aureus strain 1; assay type: functional; in short: as §1
Pseudomonas aeruginosa [3] = assay: Compound tested for the antimicrobial activity against Pseudomonas aeruginosa strain 6; assay type: functional; in short: as §1
Pseudomonas aeruginosa [4] = assay: Compound tested for the antimicrobial activity against Pseudomonas aeruginosa strain 10; assay type: functional; in short: as §1
Escherichia coli = assay: Compound tested for in vitro susceptibility against ATCC strain 25922 of Escherichia coli; assay type: functional; conditions: ATCC25922; in short: as §1
[5] = tested on: Acinetobacter calcoaceticus subsp. anitratus; assay: Compound tested for the antimicrobial activity against Acinetobacter anitratus; assay type: functional
In short: (§2)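 MIC by microbroth dilution in Tryptic Soy Broth; inoculum 5×10^5 CFU/mL; plates incubated 18-20 h at 37 °C; assay pH approximately 7.4.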

Pseudomonas aeruginosa [6] = assay: Compound tested for the antimicrobial activity against Pseudomonas aeruginosa strain 1; assay type: functional; in short: as §1
Staphylococcus aureus [7] = assay: Compound tested for the activity against Staphylococcus aureus strain 11; assay type: functional; in short: as §1
Staphylococcus aureus [8] = assay: Compound tested for the activity against Staphylococcus aureus strain 10; assay type: functional; in short: as §1
Pseudomonas aeruginosa [9] = assay: Compound tested for the antimicrobial activity against Pseudomonas aeruginosa strain 9; assay type: functional; in short: as §1
Pseudomonas aeruginosa [10] = assay: Compound tested for the antimicrobial activity against Pseudomonas aeruginosa strain 3; assay type: functional; in short: as §1
Pseudomonas aeruginosa [11] = assay: Compound tested for the antimicrobial activity against Pseudomonas aeruginosa strain 2; assay type: functional; in short: as §1
Enterobacter cloacae [12] = assay: Compound tested for the antimicrobial activity against Enterobacter cloacae ROS; assay type: functional, enterobacter cloacaeros; in short: as §2
[13] = tested on: Salmonella enterica subsp. enterica serovar Anatum; assay: Compound tested for the antimicrobial activity against S. a natum; assay type: functional, salmoneila anatum; in short: as §1
Staphylococcus aureus [14] = assay: Compound tested for the activity against Staphylococcus aureus strain 5; assay type: functional; in short: as §1
Staphylococcus aureus [15] = assay: Compound tested for the activity against Staphylococcus aureus strain 4; assay type: functional; in short: as §1
Staphylococcus aureus [16] = assay: Compound tested for the activity against Staphylococcus aureus strain 2; assay type: functional; in short: as §1
Staphylococcus aureus [17] = assay: Compound tested for the activity against Staphylococcus aureus strain 3; assay type: functional; in short: as §1
Klebsiella pneumoniae = assay: Compound tested for the antimicrobial activity against Klebsiella pneumoniae; assay type: functional; in short: as §2
Pseudomonas aeruginosa [18] = assay: Compound tested for the antimicrobial activity against Pseudomonas aeruginosa strain ATCC 25916; assay type: functional; in short: as §1
Staphylococcus aureus [19] = assay: Compound tested for the activity against Staphylococcus aureus strain 6; assay type: functional; in short: as §1
Pseudomonas aeruginosa [20] = assay: Compound tested for the antimicrobial activity against Pseudomonas aeruginosa strain 8; assay type: functional; in short: as §1
Staphylococcus aureus [21] = assay: Compound tested for the activity against Staphylococcus aureus strain 8; assay type: functional; in short: as §1
Pseudomonas aeruginosa [22] = assay: Compound tested for the antimicrobial activity against Pseudomonas aeruginosa strain 7; assay type: functional; in short: as §1
Staphylococcus aureus [23] = assay: Compound tested for the activity against Staphylococcus aureus strain 7; assay type: functional; in short: as §1
Proteus mirabilis = assay: Compound tested for the antimicrobial activity against Proteus mirabilis; assay type: functional; in short: as §1
Staphylococcus aureus [24] = assay: Compound tested for the activity against Staphylococcus aureus strain ATCC 28953; assay type: functional; in short: as §1
Enterobacter cloacae [25] = assay: Compound tested for the antimicrobial activity against Enterobacter cloacae; assay type: functional; in short: as §1
Staphylococcus aureus [26] = assay: Compound tested for the activity against Staphylococcus aureus strain 9; assay type: functional; in short: as §1
Pseudomonas aeruginosa [27] = assay: Compound tested for the antimicrobial activity against Pseudomonas aeruginosa strain 5; assay type: functional; in short: as §1
Shigella flexneri = assay: Compound tested for the antimicrobial activity against Shigella flexneri; assay type: functional; in short: as §2
Pseudomonas aeruginosa [28] = assay: Compound tested for in vitro susceptibility against ATCC strain 27853 of Pseudomonas aeruginosa; assay type: functional; conditions: ATCC 27853; in short: as §1
Pseudomonas aeruginosa [29] = assay: Compound tested for the antimicrobial activity against Pseudomonas aeruginosa strain 4; assay type: functional; in short: as §1
Pseudomonas aeruginosa [30] = assay: Compound tested for the antimicrobial activity against Pseudomonas aeruginosa strain 11; assay type: functional; in short: as §1
[31] = Hemolytic activity towards human erythrocytes is evaluated for magainin 2 at peptide concentration of 200 µg/mL; assay type: functional
In short: (§3)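 Washed human erythrocytes from healthy volunteers (3 mL packed cells, PBS pH 7.4 washes, diluted to 20 mL) exposed to peptide in PBS at 25-200 µg/mL, 30 min at 37 °C; supernatant absorbance at 576 nm after centrifugation; 0.1% Triton X-100 taken as 100% hemolysis; duplicates.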

[32] = Hemolytic activity towards human erythrocytes is evaluated for magainin 2 at peptide concentration of 50 µg/mL; assay type: functional; in short: as §3
[33] = Hemolytic activity towards human erythrocytes is evaluated for magainin 2 at peptide concentration of 25 ug/mL; assay type: functional; in short: as §3
[34] = Hemolytic activity towards human erythrocytes is evaluated for magainin 2 at peptide concentration of 100 µg/mL; assay type: functional; in short: as §3
Staphylococcus aureus [35] = assay: Compound tested for the activity against strain of Staphylococcus aureus ATCC 28953; assay type: functional; in short: as §1

Compound | MIC (Staphylococcus aureus [1]) [µg/mL] | MIC (Staphylococcus aureus [2]) [µg/mL] | MIC (Pseudomonas aeruginosa [3]) [µg/mL] | MIC (Pseudomonas aeruginosa [4]) [µg/mL] | MIC (Escherichia coli) [µg/mL] | MIC (Pseudomonas aeruginosa [6]) [µg/mL] | MIC (Staphylococcus aureus [7]) [µg/mL] | MIC (Staphylococcus aureus [8]) [µg/mL] | MIC (Pseudomonas aeruginosa [9]) [µg/mL] | MIC (Pseudomonas aeruginosa [10]) [µg/mL] | MIC (Pseudomonas aeruginosa [11]) [µg/mL] | MIC (Staphylococcus aureus [14]) [µg/mL] | MIC (Staphylococcus aureus [15]) [µg/mL] | MIC (Staphylococcus aureus [16]) [µg/mL] | MIC (Staphylococcus aureus [17]) [µg/mL] | MIC (Pseudomonas aeruginosa [18]) [µg/mL] | MIC (Staphylococcus aureus [19]) [µg/mL] | MIC (Pseudomonas aeruginosa [20]) [µg/mL] | MIC (Staphylococcus aureus [21]) [µg/mL] | MIC (Pseudomonas aeruginosa [22]) [µg/mL] | also measured
CC(C)C[C@H](NC(=O)[C@H](CCCCN)NC(=O)[C@H](CC(C)C)NC(=O)[C@H](Cc1c[nH]c2ccccc12)NC(=O)[C@H](CCCCN)NC(=O)[C@@H](N)CCCCN)C(=O)N[C@@H](Cc1c[nH]c2ccccc12)C(=O)N[C@@H](CCCCN)C(=O)N[C@@H](C)C(=O)N[C@@H](Cc1c[nH]c2ccccc12)C(=O)O (H-KKWLKLWKAW-OH) | 12.5 (≈ 9.01 µM) | > 100 | > 100 | 50 (≈ 36.1 µM) | 25 (≈ 18 µM) | 25 (≈ 18 µM) | > 100 | > 100 | > 100 | 50 (≈ 36.1 µM) | 12.5 (≈ 9.01 µM) | > 100 | > 100 | > 100 | > 100 | 25 (≈ 18 µM) | > 100 | 50 (≈ 36.1 µM) | > 100 | 50 (≈ 36.1 µM) | MIC [5]: < 0.39 µg/mL; MIC (Enterobacter cloacae [12]): 50 µg/mL (≈ 36.1 µM); MIC [13]: 12.5 µg/mL (≈ 9.01 µM); MIC (Klebsiella pneumoniae): > 100 µg/mL; MIC (Staphylococcus aureus [23]): > 100 µg/mL; MIC (Proteus mirabilis): > 100 µg/mL; MIC (Staphylococcus aureus [24]): > 100 µg/mL; MIC (Enterobacter cloacae [25]): < 0.39 µg/mL; MIC (Staphylococcus aureus [26]): > 100 µg/mL; MIC (Pseudomonas aeruginosa [27]): 50 µg/mL (≈ 36.1 µM); MIC (Shigella flexneri): < 0.39 µg/mL; MIC (Pseudomonas aeruginosa [28]): 12.5 µg/mL (≈ 9.01 µM); MIC (Pseudomonas aeruginosa [29]): 50 µg/mL (≈ 36.1 µM); MIC (Pseudomonas aeruginosa [30]): 50 µg/mL (≈ 36.1 µM)
CC(C)C[C@H](NC(=O)[C@H](C)NC(=O)[C@H](CCCCN)NC(=O)[C@H](C)NC(=O)[C@H](CC(C)C)NC(=O)[C@H](CCCCN)NC(=O)[C@H](C)NC(=O)[C@H](CC(C)C)NC(=O)[C@H](CCCCN)NC(=O)[C@H](C)NC(=O)[C@H](CC(C)C)NC(=O)[C@H](CCCCN)NC(=O)[C@H](CCCCN)NC(=O)[C@H](C)NC(=O)[C@H](CC(C)C)NC(=O)[C@@H](N)CCCCN)C(=O)O (H-KLAKKLAKLAKLAKAL-OH) | 12.5 (≈ 7.32 µM) | > 100 | > 100 | > 100 | 6.25 (≈ 3.66 µM) | 3.12 (≈ 1.83 µM) | > 100 | > 100 | > 100 | 3.12 (≈ 1.83 µM) | 6.25 (≈ 3.66 µM) | > 100 | > 100 | > 100 | > 100 | 6.25 (≈ 3.66 µM) | > 100 | 50 (≈ 29.3 µM) | > 100 | 6.25 (≈ 3.66 µM) | Hemolysis [31]: 2%; MIC [5]: 3.12 µg/mL (≈ 1.83 µM); MIC (Enterobacter cloacae [12]): 12.5 µg/mL (≈ 7.32 µM); MIC [13]: 25 µg/mL (≈ 14.6 µM); Hemolysis [32]: 1%; MIC (Klebsiella pneumoniae): 12.5 µg/mL (≈ 7.32 µM); Hemolysis [33]: 1%; MIC (Staphylococcus aureus [23]): > 100 µg/mL; MIC (Proteus mirabilis): > 100 µg/mL; MIC (Staphylococcus aureus [24]): > 100 µg/mL; MIC (Enterobacter cloacae [25]): 3.12 µg/mL (≈ 1.83 µM); MIC (Staphylococcus aureus [26]): > 100 µg/mL; MIC (Pseudomonas aeruginosa [27]): 6.25 µg/mL (≈ 3.66 µM); MIC (Shigella flexneri): 25 µg/mL (≈ 14.6 µM); Hemolysis [34]: 1%; MIC (Pseudomonas aeruginosa [28]): 3.12 µg/mL (≈ 1.83 µM); MIC (Pseudomonas aeruginosa [29]): 3.12 µg/mL (≈ 1.83 µM); MIC (Pseudomonas aeruginosa [30]): 6.25 µg/mL (≈ 3.66 µM)
CC(C)C[C@H](NC(=O)[C@H](Cc1c[nH]c2ccccc12)NC(=O)[C@H](CCCCN)NC(=O)[C@H](CCCCN)NC(=O)[C@@H](N)Cc1c[nH]c2ccccc12)C(=O)N[C@@H](Cc1c[nH]c2ccccc12)C(=O)N[C@@H](C)C(=O)N[C@@H](CCCCN)C(=O)N[C@@H](Cc1c[nH]c2ccccc12)C(=O)O (H-WKKWLWAKW-OH) | 25 (≈ 18.8 µM) | 50 (≈ 37.5 µM) | > 100 | > 100 | 50 (≈ 37.5 µM) | 50 (≈ 37.5 µM) | 50 (≈ 37.5 µM) | 50 (≈ 37.5 µM) | > 100 | 50 (≈ 37.5 µM) | 12.5 (≈ 9.39 µM) | 50 (≈ 37.5 µM) | 50 (≈ 37.5 µM) | 25 (≈ 18.8 µM) | > 100 | 50 (≈ 37.5 µM) | 50 (≈ 37.5 µM) | 50 (≈ 37.5 µM) | 50 (≈ 37.5 µM) | 50 (≈ 37.5 µM) | Hemolysis [31]: 5%; Hemolysis [32]: 1%; MIC (Staphylococcus aureus [35]): > 100 µg/mL; Hemolysis [33]: 1%; MIC (Staphylococcus aureus [23]): 25 µg/mL (≈ 18.8 µM); MIC (Staphylococcus aureus [26]): 50 µg/mL (≈ 37.5 µM); MIC (Pseudomonas aeruginosa [27]): 50 µg/mL (≈ 37.5 µM); Hemolysis [34]: 4%; MIC (Pseudomonas aeruginosa [28]): 12.5 µg/mL (≈ 9.39 µM); MIC (Pseudomonas aeruginosa [29]): 50 µg/mL (≈ 37.5 µM); MIC (Pseudomonas aeruginosa [30]): 50 µg/mL (≈ 37.5 µM)
